Shown are actives, neighbours in structure and some others; about 2% of the full set was active somewhere.
TPT1 inhibitor: Candida albicans TPT1 enzyme inhibitors, primary screen, biochemical, fluorescence polarization; tRNA 2'-phosphotransferase TPT1 (Candida albicans SC5314); recombinant caTPT1, FP RNA substrate dephosphorylation; inhibition, % at 5 µM; hit rate 0.81% among 300,000;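 active means inhibition above the mean of all tested compounds plus 3 SD, set per screening campaign, cut at about 24% in these data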;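 further: plate controls were DMSO alone for no effect and ferristatin control at 100 nM for full effect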
CSN deneddyl inh: inhibitors of CSN-mediated cullin deneddylation, primary screen, biochemical, fluorescence polarization, uHTS; AID 651999, 2013; hit rate 0.38% among 360,000; inhibition, % at 12.5 µM; Purified CSN, SCF-Nedd8-OG deneddylation; COP9 signalosome complex subunit 5 (Homo sapiens), Q92905;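 active means pattern-corrected inhibition above about 35%, with an unprinted fluorescence ratio check between 0.5 and 1.5, limit read from the data, passing the limit was not always enough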;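 further: 0% = enzyme with substrate and 100% = substrate without enzyme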
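Material: purified human Csn5 enzyme expressed in HEK293T cells / Medium: Tris buffer pH 7.5, NaCl, DTT, Tween-20, trehalose, ovalbumin / Compound dosing: 12.5 µM single point / Schedule: 90 min incubation of compound, enzyme and substrate at room temperature / Signal: fluorescence polarization of the substrate / Control set: no-enzyme wells high, enzyme-with-substrate wells low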
Rpn11 inh: Rpn11 (PSMD14) deubiquitinase inhibitors, primary screen, biochemical, fluorescence polarization, uHTS; inhibition, % at 20 µM; hit rate 0.59% among 360,000; 26S proteasome non-ATPase regulatory subunit 14 (Homo sapiens), O00487; human 26S proteasome, Ub4-pepOG fluorescence polarization; 20S core pre-blocked with epoxomicin; AID 588493, 2011;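 active means inhibition at 20 µM, scaled to each plate's controls, above about 33%, limit read from the data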
Target sequence (O00487 whole entry, looked up): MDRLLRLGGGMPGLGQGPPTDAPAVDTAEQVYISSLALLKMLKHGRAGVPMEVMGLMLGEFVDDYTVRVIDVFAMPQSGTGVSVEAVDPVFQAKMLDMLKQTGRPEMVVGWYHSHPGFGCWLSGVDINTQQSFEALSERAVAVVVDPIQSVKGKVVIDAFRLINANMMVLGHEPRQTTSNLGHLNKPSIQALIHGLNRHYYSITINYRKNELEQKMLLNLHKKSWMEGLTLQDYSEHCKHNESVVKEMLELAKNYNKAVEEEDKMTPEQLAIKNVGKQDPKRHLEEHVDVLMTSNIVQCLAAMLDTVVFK
HNF4A DNA FP: change in binding of human HNF4A to DNA, primary screen, biochemical, fluorescence polarization, FITC-DNA | 1 h | activity change, % at 10 µM | Hepatocyte nuclear factor 4-alpha (Homo sapiens), P41235 | hit rate 0.3% among 360,000 | AID 1224865, 2016; in the data active means activity change above about 30%, passing the limit was not always enough
SENP1 FRET inh: human SENP1 catalytic domain inhibitors, primary screen, biochemical, FRET, uHTS; hit rate 0.21% among 360,000; inhibition, % at 10 µM; AID 624204, 2012; recombinant SENP1 catalytic domain, CyPet-SUMO1-YPet FRET cleavage;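 active means inhibition at least 30% at 10 µM, raw YFP signal under a set limit, fluorescence ratio 0.5 to 1.5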;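 further: 0% = enzyme with DMSO and 100% = no enzyme wells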
Target sequence (Q9P0U3 419-644 limits assumed): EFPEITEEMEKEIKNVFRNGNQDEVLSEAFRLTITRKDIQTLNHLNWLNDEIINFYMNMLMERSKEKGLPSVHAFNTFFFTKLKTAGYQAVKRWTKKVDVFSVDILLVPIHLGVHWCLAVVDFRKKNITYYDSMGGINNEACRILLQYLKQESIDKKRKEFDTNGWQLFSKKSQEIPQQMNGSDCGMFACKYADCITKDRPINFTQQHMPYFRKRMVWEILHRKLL
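Test system: hSENP1 catalytic domain, recombinant; Amount: 20 pM final SENP1 enzyme; Medium: Tris pH 8 buffer plus EDTA, NaCl, BME, BSA, NP40, catalase; Schedule: 50 min enzyme reaction, room temperature, light-protected; Technique: FRET fluorescence in CFP and YFP emission channels; Controls: no-enzyme wells low, DMSO-plus-enzyme wells high control.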
ATG4B inh: ATG4B protease inhibitors, primary screen, biochemical, fluorescence, uHTS; Cysteine protease ATG4B (Homo sapiens), Q9Y4P1; ATG4B cleavage of LC3-PLA2, NBD-HPC fluorescence, 1 h; inhibition, % at 8.33 µM; hit rate 0.51% among 340,000
Rpn11 confirm: Rpn11 (PSMD14) deubiquitinase inhibitors, confirmation, biochemical, fluorescence polarization, single concentration; shares compounds with Rpn11 inh; purified human 26S proteasome, Ub4-pepOG fluorescence polarization; proteasome pretreated with epoxomicin; inhibition, % at 20 µM; hit rate 29% among 1,900
MMP-2 inh: MMP-2 enzyme inhibition, confirmation, counter-screen for RPN11 inhibitor project, biochemical, fluorescence, single concentration | inhibition, % at 20 µM | recombinant MMP-2, FRET peptide cleavage fluorescence | shares compounds with Rpn11 inh | hit rate 4% among 1,900 | AID 602330, 2012;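 further: human MMP-2 activated beforehand with APMA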
Thrombin FP: bovine thrombin protease inhibition, confirmation, counter-screen for Rpn11 inhibitor project, biochemical, fluorescence polarization, single concentration; shares compounds with Rpn11 inh; bovine thrombin cleavage of Ub4-pepOG; inhibition, % at 20 µM; hit rate 13% among 1,900; AID 602333, 2012;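 active means mean inhibition at least 40% at 20 µM, or signal 3 deviations below plate average, so some actives read negative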;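 further: plate controls were thrombin with DMSO for no effect and buffer wells lacking thrombin for full effect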
Active calls of the source: *. Unless noted, no stated cut-off is given here; in the data, active means inhibition above about 40%; inactive means the rest.

What do the screens show for `O=C(N/N=C/c1cccc([N+](=O)[O-])c1)c1ccc(Br)cc1`?
TPT1 inhibitor: 0.5; CSN deneddyl inh: 11.8; Rpn11 inh: 41.8*; HNF4A DNA FP: 6.7; SENP1 FRET inh: -0.5; ATG4B inh: -3.9; Rpn11 confirm: 17.0; MMP-2 inh: 41.0*; Thrombin FP: 1.2

What do the screens show for `COc1ccc(N(C)C(=O)CC2(CC(=O)O)CCCCC2)cc1`?
TPT1 inhibitor: -2.0; CSN deneddyl inh: -0.8; Rpn11 inh: 57.0*; HNF4A DNA FP: 21.2; SENP1 FRET inh: 2.0; ATG4B inh: -2.4; Rpn11 confirm: -1.6; MMP-2 inh: -34.2; Thrombin FP: 0.1

Results for Cc1ccc(S(=O)(=O)Nc2ccccc2-c2ccccc2)cc1 ?
TPT1 inhibitor: -0.9; CSN deneddyl inh: -4.2; Rpn11 inh: 33.4*; HNF4A DNA FP: -3.9; SENP1 FRET inh: 0.8; ATG4B inh: 24.9; Rpn11 confirm: -24.7; MMP-2 inh: 13.4; Thrombin FP: -13.7

How did CCCCC(C(=O)NC1CCCC1)N(C(=O)c1snc(C(N)=O)c1N)c1ccc(C)cc1 (stereo not given) do in these assays?
TPT1 inhibitor: -2.3; CSN deneddyl inh: 6.4; Rpn11 inh: 2.0; HNF4A DNA FP: -0.2; SENP1 FRET inh: -19.3; ATG4B inh: -6.9

Results for O=C(N/N=C/c1cccc([N+](=O)[O-])c1)c1cccc(Br)c1 ?
TPT1 inhibitor: 2.6; CSN deneddyl inh: 4.7; Rpn11 inh: 3.0; HNF4A DNA FP: -3.6; SENP1 FRET inh: -0.4; ATG4B inh: -9.0

How did N=C1/C(=C\c2ccc(OC(=O)c3ccco3)cc2)C(=O)N=C2SC=NN12 do in these assays?
CSN deneddyl inh: -4.6; Rpn11 inh: -0.3; HNF4A DNA FP: 2.9; SENP1 FRET inh: -78.0; ATG4B inh: 0.9

What do the screens show for `COc1ccc2nc(C)cc(SCC(=O)N/N=C/c3ccccc3)c2c1`?
TPT1 inhibitor: -2.8; CSN deneddyl inh: 9.4; Rpn11 inh: -7.6; HNF4A DNA FP: -0.8; SENP1 FRET inh: 0.0; ATG4B inh: -17.4

How did O=C(Nc1ccc(Cl)cc1)Nc1nnc(-c2ccncc2)s1 do in these assays?
TPT1 inhibitor: 1.8; CSN deneddyl inh: 24.5; Rpn11 inh: 169.8*; HNF4A DNA FP: -12.7; SENP1 FRET inh: -150.7; ATG4B inh: -2.9; Rpn11 confirm: 29.6; MMP-2 inh: 2.8; Thrombin FP: -21.9

How did FC(F)(F)c1ccc2c(c1)n(Cc1ccccc1)c1[n+]2CCCCC1 do in these assays?
TPT1 inhibitor: 9.1; CSN deneddyl inh: 6.7; Rpn11 inh: 54.0*; HNF4A DNA FP: 10.7; SENP1 FRET inh: -60.5; ATG4B inh: 1.7; Rpn11 confirm: -11.5; MMP-2 inh: 3.2; Thrombin FP: -20.6

How did O=C(Nc1nc(-c2ccccc2)cs1)c1ccco1 do in these assays?
TPT1 inhibitor: 0.6; CSN deneddyl inh: 3.2; Rpn11 inh: 2.5; HNF4A DNA FP: -2.8; SENP1 FRET inh: -1.9; ATG4B inh: -10.1

High-throughput results deposited in PubChem by several laboratories.
